# This is a sample that favours compounds with a hit; in the whole collection about 2.2% have one here.
# Tn6 DDE FP – DD(E)-Tn6 binding inhibition, primary FP screen. P02675. actives 0.21% (n = 370,000). inhibition, % at 8.3 µM. Fibrin DD(E) TRITC-Tn6 fluorescence polarization displacement. AID 720509;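 active means inhibition above a per-campaign cutoff: mean of compounds within control limits plus 3 SD, cut at about 15% in these data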;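 further: 0% = median of all compound wells on the plate and 100% = blocking peptide control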
# SKN-1 block – blocks SKN-1 activity in C. elegans; C. elegans VP596 Pgst-4::GFP/RFP ratio, acrylamide-induced, 24 h; actives 0.49% (n = 360,000); AID 624304; inhibition, % at 21.8 µM;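 active means interference check ratio from 0.5 to 1.5 plus GFP to RFP signal ratio inhibition reaching or exceeding a fixed threshold, cut at about 30% in these data, passing the limit was not always enough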
# MT1-MMP act inh – inhibitors of human MT1-MMP activation | P50281 | HT1080 RFP-PRO-GFP cells, GFP/RFP ratio fluorescence, overnight; percent of plate control window, DMSO zero | GFP/RFP ratio change, % at 20 µM | actives 0.061% (n = 360,000) | AID 651647;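 active means GFP/RFP ratio change of at least 30% with cell ATP level not reduced by more than half and red fluorescence within 50% of control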
#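 Assay system: RFP-PRO-GFP reporter HT1080 cells; read-out basis: GFP/RFP fluorescence ratio; benchmarks: DMSO wells and RFP-L50D-GFP cells; doses: 20 µM single dose, 1% DMSO; schedule: overnight cell settling, then overnight compound exposure, 37 °C, 5% CO2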
# Tn7 DDE FP – inhibitors of Tn7 peptide binding to human fibrin DD(E) | FP displacement of FITC-Tn7 peptide from fibrin DD(E); 0% = median of compound wells per plate | inhibition, % at 8.3 µM | actives 0.13% (n = 370,000) | AID 720508;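 active means inhibition above the mean of compounds falling within the control limits plus 3 SD of them, cut at about 14% in these data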;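 further: 0% = plate median of compound wells and 100% = 10 µM Aha-Tn7 peptide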
#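 Measure: % inhibition scaled between sample-field median and high-control FP; Test system: human fibrin DD(E); Quantity: 2 µM final DD(E) protein; Doses: one dose, 8.3 µM nominal; Schedule: compound with protein 10 min, then 3 h after probe, room temperature; Detection: fluorescence polarization; Medium: Tris buffer with calcium and detergent, pH 7.8.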
# KLK7 zymogen act – activates the human kallikrein-7 zymogen; P49862; purified proKLK7, EDANS-DABCYL substrate fluorescence; 100% is mature enzyme control, 0% vehicle; activation, % at 7 µM; actives 0.9% (n = 370,000); AID 652039;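 active means activation above the mean of all tested compounds plus 3 SD, computed per campaign excluding outliers beyond control limits, cut at about 13% in these data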
# Neddyl block – inhibitors of human cullin neddylation | TR-FRET cullin neddylation, biochemical | P61081+Q13564 | actives 0.58% (n = 360,000) | calls only at 25 µM; in the data active means inhibition above about 36%
# Target sequence (P61081 whole entry, looked up): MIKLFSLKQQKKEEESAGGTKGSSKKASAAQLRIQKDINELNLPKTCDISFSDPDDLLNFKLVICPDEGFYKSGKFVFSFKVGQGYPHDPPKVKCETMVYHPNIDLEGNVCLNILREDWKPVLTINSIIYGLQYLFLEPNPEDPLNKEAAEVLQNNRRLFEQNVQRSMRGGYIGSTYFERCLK
# Target sequence (Q13564 whole entry, looked up): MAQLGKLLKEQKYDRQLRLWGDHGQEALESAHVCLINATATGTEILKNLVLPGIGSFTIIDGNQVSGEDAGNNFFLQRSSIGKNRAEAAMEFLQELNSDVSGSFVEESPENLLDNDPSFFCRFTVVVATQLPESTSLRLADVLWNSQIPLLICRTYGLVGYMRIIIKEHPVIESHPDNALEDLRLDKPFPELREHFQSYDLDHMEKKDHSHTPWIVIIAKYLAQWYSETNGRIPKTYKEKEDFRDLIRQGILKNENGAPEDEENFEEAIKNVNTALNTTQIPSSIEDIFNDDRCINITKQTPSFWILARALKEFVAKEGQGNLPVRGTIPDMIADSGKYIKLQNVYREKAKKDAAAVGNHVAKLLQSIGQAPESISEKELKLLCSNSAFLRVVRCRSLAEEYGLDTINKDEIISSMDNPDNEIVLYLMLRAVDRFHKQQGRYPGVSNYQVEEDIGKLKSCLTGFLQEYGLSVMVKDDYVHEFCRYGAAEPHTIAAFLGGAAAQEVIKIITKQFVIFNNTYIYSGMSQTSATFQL
# proKLK7 act conf – proKLK7 activation, confirmation. AID 686949. shares compounds with KLK7 zymogen act. purified proKLK7, EDANS-DABCYL substrate fluorescence; scaled: vehicle 0, mature enzyme 100. activation, % at 7 µM. actives 68% (n = 3,200);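 active means activation, as change over the incubation, above the mean of all tested compounds plus 3 SD, cut at about 13% in these data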
# EDANS interfere – optically interferes with EDANS-DABCYL signal, flagging KLK7 hits; shares compounds with KLK7 zymogen act; EDANS-DABCYL substrate fluorescence interference, no enzyme, 4 h; solvent 0%, active enzyme control 100%; activation, % at 7 µM; actives 80% (n = 3,200);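 active means activation above the all-compound mean plus 3 SD, ignoring values outside control-based bounds, cut at about 4.8% in these data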;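 further: value is the 4 h activation minus the activation read at time zero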
# EDANS interf – counter-screen for kallikrein-7 activators: EDANS-DABCYL interference, dose response. actives 20% (n = 250). EDANS-DABCYL peptide fluorescence interference, no enzyme. EC50, µM. shares compounds with KLK7 zymogen act;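 active means compounds that raise the fluorescence signal in this interference counterscreen, with EC50 at or below 10 µM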;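 further: intact quenched peptide substrate alone read at 355 nm excitation and 520 nm emission; signal is fluorescence gain from T0 to T4 after four hours at room temperature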
# Active calls of the source: *; i = inactive; . = no result shown.
SMILES,Tn6 DDE FP,SKN-1 block,MT1-MMP act inh,Tn7 DDE FP,KLK7 zymogen act,Neddyl block,proKLK7 act conf,EDANS interfere,others
C=CCNc1oc(-c2cccc(Cl)c2)nc1C#N,2,-11,4,-2,0,i,.,.,
COc1nc(-c2ccccc2)c2cc(C)ccc2n1,6,5,1,3,13*,.,-2,2,
CC(/C=C1\SC(=S)N(CCC(=O)Nc2cccc(C(=O)O)c2)C1=O)=C\c1ccccc1,-2,12,1,7,-1,i,.,.,
Cc1cc(N2CCN(C)CC2)nc2ccc(NC(=O)c3ccccc3F)cc12,3,13,2,3,-1,i,.,.,
Cc1cc2c([nH]c3ccccc32)c(C)n1,2,-2,3,2,33*,.,28*,25*,
CCc1cc(=O)oc2c3c(cc(OCC(=O)NCc4cccnc4)c12)OC(C)(C)CC3,-3,-1,4,-11,18*,.,-70,-19,
CCOC(=O)C(NC(C)=O)(N1CCc2ccccc2C1)C(F)(F)F (stereo not drawn),6,31,0,8,0,i,.,.,
CCOC(=O)CNC(=O)N(C)[C@H]1C[C@H]2c3[nH]c4ccccc4c3CCN2C(=O)[C@H]1[C@H](C)O,2,2,3,5,73*,i,11,9.8*,
CCCCN(C)Cc1c(O)ccc2c(=O)c(-c3ccccc3OC)coc12,2,6,3,-3,56*,.,66*,74*,
Oc1ccc(/C=N/Nc2ccnc3cc(Cl)ccc23)c(O)c1O,-3,14,-5,0,0,i,.,.,
CCCn1c(=NC(=O)c2ccco2)c(C(=O)OCC)cc2c(=O)n3ccccc3nc21,-8,6,4,-1,89*,.,35*,35*,
N#Cc1cc(Oc2cccc3cccnc23)c(-n2nnc3ccccc32)cc1C#N,0,87,-59,-8,0,i,.,.,
O=C(NCc1ccc(/C=N\NC(=O)C(=O)Nc2ccccc2Br)o1)C(=O)Nc1ccccc1,-7,10,-2,-3,0,i,.,.,
COC(=O)[C@@]12CCCN1[C@H](c1ccc(-c3ccc4c(c3)OCO4)c(OC)c1)[C@H]1C(=O)N(C)C(=O)[C@H]12,6,-8,0,0,1,i,.,.,
CCOc1ccccc1Oc1c(C)oc2c(CN3CCN(C)CC3)c(O)ccc2c1=O,-1,5,4,-1,77*,.,77*,74*,
COc1ccccc1NS(=O)(=O)c1cc(C(=O)NCC(c2ccc(F)cc2)N2CCOCC2)ccc1C (stereo not drawn),0,0,-4,-2,1,i,.,.,
CC(C)n1c(=NC(=O)c2ccco2)c(C#N)cc2c(=O)n3ccccc3cc21,-5,-5,-7,-2,45*,.,22*,19*,
CCOc1ccccc1-c1cncc(NC)n1,2,1,-4,2,25*,.,18*,16*,
Cc1nc2c(-c3ccc(F)cc3)c(C)nn2c(C)c1CCC(=O)N1CCC(Cc2ccccc2)CC1,-3,6,7,-3,0,i,.,.,
COc1ccc(NC(=O)c2ccc(NC(=O)CSc3nc(N)cc(=O)[nH]3)cc2)cc1,2,7,-2,1,23*,.,17*,14*,EDANS interf=i
CCOC(=O)NC(=O)/C(C#N)=C\Nc1ccc(Cl)cc1Cl,-2,5,0,-3,0,i,.,.,
Cc1cccc2c1-c1sc(C(=O)NCCCN3CCC(C)CC3)cc1CO2,4,-2,3,3,49*,i,64*,65*,
CCNC(=S)NNC(=O)c1cccn(Cc2ccc(Cl)cc2)c1=O,-1,18,4,1,22*,i,33*,39*,
Cc1nc(-c2cccnc2)sc1C(=O)Nc1cccc(C(F)(F)F)c1,-4,0,0,8,-1,i,.,.,

# Bioassay records: PubChem BioAssay, several laboratories
